Most compounds without a hit are left out; they make up all but 2.3% or so of the library.
PAFAH1B3 inh: inhibitors of human PAFAH1B3; Q15102; recombinant PAFAH1B3, FP-rhodamine probe, fluorescence polarization; inhibition, % at 3.39 µM; actives 0.28% (n = 340,000); AID 492972;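 active = inhibition above the screen-wide average of all tested compounds plus 3 SD, cut at about 25% in these data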;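 note: 0% = enzyme with DMSO only and 100% = wells lacking PAFAH1B3 protein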
Apaf1 inhib: inhibitors of human Apaf-1 apoptosome. actives 0.71% (n = 330,000). inhibition, % at 20 µM. AID 489030. reconstituted apoptosome caspase-3 activity, DEVD-Rh110 fluorescence. O14727; active = inhibition of at least 40% at 20 µM;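 note: plate controls were DMSO wells for no effect and DEVD-CHO caspase inhibitor wells for full effect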
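Material: cell-free apoptosome with Apaf-1, procaspase-3 and caspase-9; Buffer or medium: Hepes pH 7.5 with detergent and BSA; Reagent: cytochrome c trigger plus (Z-DEVD)2-Rh110 caspase-3 substrate; Times: compound with Apaf-1, dATP, procaspase-3 30 min, then 50 min reaction, room temperature; Technique: Rh110 fluorescence intensity.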
PAFAH1B2 inh: inhibitors of human PAFAH1B2 | recombinant PAFAH1B2, FP-rhodamine activity probe, fluorescence polarization | P68402 | actives 1.2% (n = 340,000) | inhibition, % at 3.39 µM;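 active = inhibition above the mean of all tested compounds plus 3 SD, cut at about 24% in these data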;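 note: 0% = enzyme with DMSO and 100% = wells lacking PAFAH1B2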
Target sequence (P68402 whole entry, looked up): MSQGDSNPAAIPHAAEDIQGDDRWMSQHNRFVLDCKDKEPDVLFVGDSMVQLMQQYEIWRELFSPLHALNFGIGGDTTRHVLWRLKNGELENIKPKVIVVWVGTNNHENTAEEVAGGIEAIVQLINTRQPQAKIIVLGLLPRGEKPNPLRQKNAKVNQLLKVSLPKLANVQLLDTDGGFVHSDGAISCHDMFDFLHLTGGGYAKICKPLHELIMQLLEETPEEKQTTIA
PAFAH2 FP inh: inhibitors of human PAFAH2 | Q99487 | recombinant PAFAH2, FP-rhodamine activity probe, fluorescence polarization | inhibition, % at 3.39 µM | actives 0.99% (n = 340,000);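 active = inhibition above the mean over all tested compounds plus 3 SD, cut at about 30% in these data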;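 note: inhibitors block probe labeling of enzyme so polarization drops; 0% = enzyme with DMSO and 100% = wells lacking PAFAH2 protein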
TDP2 inh: TDP2 (human) inhibition, absorbance primary screen. O95551. recombinant TDP2, T5PNP hydrolysis, p-nitrophenol absorbance 415 nm. inhibition, % at 12.8 µM. actives 0.34% (n = 370,000). AID 720702;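 active = inhibition above the mean of all tested compounds plus 3 SD, set per campaign, cut at about 25% in these data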;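 note: 0% = DMSO with enzyme and 100% = buffer with substrate but no TDP2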
Target sequence (O95551 whole entry, looked up): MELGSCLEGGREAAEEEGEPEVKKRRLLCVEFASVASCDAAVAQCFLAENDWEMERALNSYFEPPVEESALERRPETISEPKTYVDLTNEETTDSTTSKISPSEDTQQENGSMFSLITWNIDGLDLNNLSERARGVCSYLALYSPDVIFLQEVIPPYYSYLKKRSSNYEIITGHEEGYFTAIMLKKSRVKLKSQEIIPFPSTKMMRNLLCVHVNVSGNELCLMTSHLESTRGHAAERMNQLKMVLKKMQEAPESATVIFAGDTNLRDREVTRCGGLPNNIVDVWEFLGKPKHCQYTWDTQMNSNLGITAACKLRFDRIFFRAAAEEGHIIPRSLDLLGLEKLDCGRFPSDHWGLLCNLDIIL
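Material: recombinant human TDP2; quantity: TDP2 enzyme at 120 nM final; medium: Tris-HCl pH 7.5 with MgCl2; compound: single concentration, 12.8 µM nominal, with 1% DMSO; incubation: 2 h enzyme incubation at 37 °C; signal: epi absorbance; measure: percent inhibition; benchmarks: high control without enzyme, low control DMSO plus TDP2; repeats: singlicate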
An asterisk follows results filed as active; x = not tested or not shown.

SMILES	PAFAH1B3 inh	Apaf1 inhib	PAFAH1B2 inh	PAFAH2 FP inh	TDP2 inh
CCN(c1ccccc1)S(=O)(=O)c1cc(C(=O)O)ccc1C	16.1	-16.4	52.7*	15.8	-6.8
CCOC(=O)N=Nc1c(O)n(CC(=O)OC)c2ccccc12	2.5	-4.4	-1.2	-0.9	0.1
CCOC(=O)Cn1cc(CN2C(C(=O)OC)CN(C3CCCC3)CCS2(=O)=O)nn1 (stereo not drawn)	x	x	x	x	-15.6
O=C(N/N=C/c1ccc(O)cc1O)c1ccc(CN2C(=O)c3cccc4cccc2c34)cc1	35.2*	10.6	43.0*	38.7*	-12.7
O=C1CSC(=S)N1/N=C/c1ccc(O)c(O)c1O	19.3	25.5	7.4	35.7*	x
C[C@@H]1CCCCCCCCC(=O)OCCN[C@H](C)CCCCCCCCC(=O)OCCN[C@H](C)CCCCCCCCC(=O)OCCN1	2.4	68.5*	-8.7	14.0	x
COc1oc(C(=O)NC2CCCCC2)c(-c2ccc(Cl)cc2)c1S(=O)(=O)c1ccccc1	-0.7	x	31.9*	4.8	-2.3
COc1cc(/C=C2\SC(=O)N(c3cccc(Cl)c3)C2=O)cc([N+](=O)[O-])c1O	15.3	-141.9	3.1	52.5*	23.4
NS(=O)(=O)c1cccc(NC(=O)COC(=O)CSCc2ccccc2)c1	8.5	4.4	2.4	14.2	-7.0
Clc1ccc(-c2cc(CSc3ccccc3)on2)cc1	4.5	1.4	12.9	-5.4	3.6
O=C(NC(Cc1ccccc1)C(=O)O)OCC1c2ccccc2-c2ccccc21 (stereo not drawn)	10.0	8.2	27.0*	3.0	-2.1
COc1cc([N+](=O)[O-])ccc1-c1ccc(/C=N\n2cnnc2)o1	0.6	-10.6	-8.1	-10.9	0.5
Cc1ccccc1C(=O)N1CCC(Oc2cccnc2)CC1	x	x	x	x	3.6
COC(=O)C1=C(C)N(Cc2ccccc2C(F)(F)F)C(=NCc2ccc(OC)cc2)NC1c1ccccc1C(F)(F)F (stereo not drawn)	x	x	x	x	-3.4
Cc1ccc(CNC(=O)C(=O)NCC2CCCN2S(=O)(=O)c2cc(C)ccc2C)cc1 (stereo not drawn)	6.5	15.8	28.0*	2.1	-12.6
NC1=NC[C@H](Cc2ccccc2)N1CCCCC1CCCCC1	-5.1	66.9*	-1.5	5.6	-4.2
N#CC1(C#N)CC(C=O)=C(N)C1(C#N)CC(=O)C12CC3CC(CC(C3)C1)C2 (stereo not drawn)	-2.1	9.6	31.1*	21.2	5.5
CC(NC(=O)Cn1c(=O)[nH]c2ccsc2c1=O)C12CC3CC(CC(C3)C1)C2 (stereo not drawn)	8.6	14.8	27.7*	26.7	6.0
COc1ccc(N2CCN(C(=O)CSc3ccccc3)CC2)cc1	8.2	-0.9	0.0	-1.9	-2.9
COc1ccc(C(C#N)=C2C=CC(=NO)C=C2)cc1	6.3	12.5	13.6	10.4	-10.8
CCN(CC)C(=O)CC[C@@H]1CC[C@]2(CCCN(C(=O)c3cccnc3)C2)O1	x	x	x	x	5.6
O=S1(=O)c2c(cccc2N2CCSCC2)Oc2ccccc2CN1Cc1cn(Cc2ccccc2C(F)(F)F)nn1	x	x	x	x	-7.3
N#Cc1ccc(C23CC4(C2)[C@H](CN(CC2CCCCC2)[C@@H]4c2ccccc2)C3c2ccc(C(F)(F)F)cc2)cc1 (stereo partly drawn)	x	42.3*	x	x	-10.8
CC(=O)NC1=C(Nc2ccc(N(C)C)cc2)C(=O)c2ccccc2C1=O	12.9	23.8	4.0	7.6	-5.8
S=c1[nH]nc(-c2ccc(Br)cc2)n1Cc1ccccc1	13.6	-5.9	22.4	6.4	0.3
SMILES	PAFAH1B3 inh	Apaf1 inhib	PAFAH1B2 inh	PAFAH2 FP inh	TDP2 inh
CC(C)C1Nc2ccc(S(N)(=O)=O)cc2C2C=CCC21 (stereo not drawn)	7.7	38.6	32.5*	5.2	-4.6
O=C1CC(SCCc2nc3ccccc3[nH]2)C(=O)N1c1ccc(Cl)cc1 (stereo not drawn)	0.9	-3.4	31.5*	-7.3	-11.9
CC(C)c1ccc(C(C)NCCS(=O)(=O)c2ccc(Br)cc2)cc1 (stereo not drawn)	-4.6	28.5	26.0*	-5.2	-17.6
COc1ccc(CNS(=O)(=O)/C=C/c2ccc(OC)cc2CNC(=O)OC(C)(C)C)cc1	x	x	x	x	-19.2
N#C/C(=C/c1ccco1)C(N)=S	17.3	6.9	13.9	34.0*	12.2
CC(C)c1ccc(NC(=O)O[C@H]2CC[C@@]34CCCN3C(=O)CCC[C@H]4[C@H]2C)cc1	x	x	x	x	-9.1
N/C(=N\OC(=O)CCc1ccccc1)c1cccc(Br)c1	7.6	-6.6	66.5*	6.0	-7.8
Cc1cc(F)ccc1S(=O)(=O)N1CCCOC1CNC(=O)C(=O)NCCc1ccccc1 (stereo not drawn)	5.0	7.6	27.0*	-19.4	1.8
CCC(C)Oc1ccc(/C=C/c2[nH]c(=O)[nH]c(=O)c2[N+](=O)[O-])cc1OC (stereo not drawn)	1.6	19.9	1.1	4.5	-27.4
CC(NC(=O)c1cc(S(=O)(=O)N(C)C)ccc1Cl)C1CC2CCC1C2 (stereo not drawn)	-2.1	3.2	8.3	4.0	-8.0
COc1cc(/C=C/C(=O)OCC(=O)Nc2cccc(F)c2)ccc1O	11.1	-2.6	2.3	92.9*	-9.9
Cc1ccc(-c2ccc(CCC(=O)O)n2-c2ccc(O)cc2)cc1	5.6	4.0	12.8	-5.3	5.2
Fc1cccc(Cn2ccc3ccc(-c4ccc5ccn(Cc6cccc(F)c6)c5c4)cc32)c1	x	x	x	x	6.6
Oc1ccc(C[C@@H]2CNCCN2CC2CCCCC2)cc1	-3.9	-6.8	-3.9	2.4	-7.6
CCOC(=O)N1CCN(C(=O)C[C@H]2C[C@@]3(C(=O)OC)C(=C[C@H](C(C)C)O[C@@H]3C3CC3)N(Cc3cccc4ccccc34)C2=O)CC1	x	x	x	x	1.2
Cc1cc(C)c2sc(N(CCCN(C)C)C(=O)c3ccc(S(=O)(=O)N4CCc5ccccc5C4)cc3)nc2c1	7.6	22.5	3.9	7.9	x
CC(C)=CCc1c(O)cc2oc3c(CC=C(C)C)c(O)c(O)c(CC=C(C)C)c3c(=O)c2c1O	29.9*	-8.2	11.4	-15.5	1.5
CCc1cc(=O)oc2c3c(cc(OCC(=O)NCCCOC)c12)OC(C)(C)CC3	8.1	-3.6	6.8	34.9*	-7.1
CCCN1CCN(CCCNC(=O)Cn2cc3c(n2)CCCC3)CC1	6.8	17.6	5.1	6.4	3.6
CC(C)C[C@H]1COc2cccc(F)c2S(=O)(=O)N1Cc1cn(CCC2OCCO2)nn1	x	x	x	x	-1.3
Cc1nc2cc(C(=O)OCC(=O)Nc3cccc(Cl)c3)ccc2n1-c1ccccc1	-2.4	20.7	-3.5	63.6*	1.4
CN(C)c1ccc(Cc2cc3c(O)ccc(O)c3cc(Cc3ccc(N(C)C)cc3)c2=O)cc1	34.0*	x	18.4	39.0*	10.3
CC1(C)Oc2ccc(C(=O)NC3CCCC3)cc2NC1=O	x	x	x	x	3.1
COc1ccc(C(C(=O)N(C)C2CCCC2)N(Cc2ccc(F)cc2)C(=O)c2cc(C)[nH]n2)cc1OC (stereo not drawn)	x	x	x	x	-10.5
Nn1c(SCC(=O)Nc2nccs2)nnc1-c1cc(-c2ccc(F)cc2)n[nH]1	x	x	x	x	-0.4

Screening results from PubChem.
